High-throughput results from PubChem BioAssay.
Compounds with a hit are over-represented: about 4% of the library has one in this group of screens.
CHOP inh: CHOP inhibition in unfolded protein response. CHO-K1 CHOP-promoter luciferase, tunicamycin-induced, 15-18 h. inhibition, % at 10 µM. 220,000 compounds, 3.8% hits;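 active = compounds that reduced the stress-induced luciferase reporter signal by more than about 70% of percent inhibition, limit read from the data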;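 note: 0% = tunicamycin plus vehicle and 100% = wells without tunicamycin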
S1P3 antag: blocks the human S1P3 receptor | 170,000 compounds, 0.27% hits | inhibition, % at 4.98 µM | CHO S1P3 NFAT-BLA reporter, FRET fluorescence, antagonist mode | Q99500;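 active = inhibition above the plate cutoff, the mean inhibition of test wells on that plate plus 3 SD, cut at about 28% in these data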;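 note: cells challenged with S1P at its EC80 of 0.8 µM; blue over green emission ratio from cleaved BLA substrate after 4 h stimulation; 0% = S1P-stimulated wells and 100% = unstimulated DMSO-only wells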
Hsp70 activator: transcriptional activators of Hsp70. 200,000 compounds, 0.04% hits. AID 1203. activation, % at 10 µM. HeLa Hsp70 promoter luciferase reporter, luminescence; scaled: vehicle 0, proteasome-inhibitor control 100%;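 active = activation above the mean across all tested compounds plus 3 SD, cutoff set per campaign, cut at about 5.5% in these data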;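 note: 100% = MG132 at 30 µM as the positive control and 0% = DMSO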
Mdm2 ligase inh: blocks human Mdm2 ubiquitin ligase activity | Q00987 | cell-based MDM2 ubiquitination luciferase reporter, 2 h; 0 = plate control, 100 = twice control, blank-subtracted | signal enhancement, % at 5 µM | 210,000 compounds, 0.11% hits | AID 1230;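 active = signal enhancement of 30% or more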;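 note: luminescence tracks abundance of the self-degrading MDM2-luciferase fusion protein; higher signal means inhibition of MDM2 E3 ligase activity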
Target sequence (Q00987 whole entry, looked up, the tested form may be a part): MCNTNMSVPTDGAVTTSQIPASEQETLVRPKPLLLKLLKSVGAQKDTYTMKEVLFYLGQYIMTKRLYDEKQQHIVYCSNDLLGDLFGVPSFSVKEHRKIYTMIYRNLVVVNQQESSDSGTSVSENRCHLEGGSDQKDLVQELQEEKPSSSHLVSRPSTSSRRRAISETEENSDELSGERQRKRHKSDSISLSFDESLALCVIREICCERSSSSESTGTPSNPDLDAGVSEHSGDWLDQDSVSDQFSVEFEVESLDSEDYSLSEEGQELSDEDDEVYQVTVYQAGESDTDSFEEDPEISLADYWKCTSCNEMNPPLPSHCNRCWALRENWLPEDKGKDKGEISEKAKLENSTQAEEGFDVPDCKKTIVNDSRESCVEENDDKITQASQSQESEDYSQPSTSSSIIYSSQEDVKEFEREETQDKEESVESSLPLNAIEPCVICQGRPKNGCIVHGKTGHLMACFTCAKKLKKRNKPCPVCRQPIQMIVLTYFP
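Timing – 2 h compound exposure at 37 °C · Assay system – mammalian cells stably expressing self-ubiquitinating, self-degrading MDM2 E3–luciferase fusion · Amount – 2000 cells seeded into each well · Measure – % luminescence enhancement versus blank-corrected plate control mean · Measured by – SteadyLite luminescence, 15 min reagent step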
CHOP inh conf: confirmation of CHOP induction inhibitors; shares compounds with CHOP inh; CHO-CHOP promoter luciferase reporter, tunicamycin-induced, luminescence; inhibition, % at 10 µM; 2,100 compounds, 45% hits;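 active = mean of three repeat readings of reporter signal inhibition above a set limit, cut at about 70% in these data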;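 note: 0% = tunicamycin plus vehicle and 100% = wells lacking tunicamycin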
Starred values were filed as active, the others as inactive; / = no result shown.

SMILES	CHOP inh	S1P3 antag	Hsp70 activator	Mdm2 ligase inh	CHOP inh conf
Cc1cc(NCCCN)nc(-c2ccccc2O)n1	101*	-21	0	-26	-10
O=c1c(Cl)nc2cc(Cl)ccc2n1CCNc1ncc(C(F)(F)F)cc1Cl	107*	/	0	-22	128*
NC(=O)c1sc2nc3c(c(-c4ccco4)c2c1N)CCC3	66	22	0	-3	/
O=CNCC(=O)NCCc1ccc(Cl)cc1	16	-17	0	-4	/
CCC(C)[C@@H](NC(=O)OC(C)(C)C)c1nnc(S(=O)(=O)Cc2cccc(C)c2)o1 (some centres not stated)	106*	-9	0	0	107*
CCCn1c(SCC(=O)c2ccc3c(c2)NC(=O)CO3)nc2ccccc21	103*	12	0	-6	5
Cc1ccccc1NC(=O)c1c(O)c2cccc3c2n(c1=O)CCC3	/	0	/	/	/
CCOC(=O)CC(=O)N/N=C/c1c(N)n(C)c(=O)n(C)c1=O	17	-15	0	-13	/
CCC1CCCCN1CCCNC(=O)c1ccc(N2CCOCC2)c(NS(=O)(=O)c2ccc(OC)cc2)c1 (configuration not stated)	-7	-9	0	-1	/
COC(=O)Cc1ccc(NC(=S)NCc2cccc(OC)c2)cc1	8	4	0	-11	/
Cc1nc2c(-c3ccc(F)cc3)c(C)nn2c(C)c1CCC(=O)N1CCC(Cc2ccccc2)CC1	19	/	0	-12	/
Cc1ccc(S(=O)(=O)/N=C2/C=C(Sc3ncn[nH]3)C(=O)c3ccccc32)cc1	108*	-15	0	5	108*
CC(C)C[C@H](NC(=O)c1nc[nH]c1C(=O)NCC(=O)OC(C)(C)C)C(=O)OCc1ccccc1	101*	/	/	15	114*
CC1CCN(C(=O)CN(c2ccc(Cl)c(C(F)(F)F)c2)S(C)(=O)=O)CC1	26	/	0	-9	/
CC(=O)Nc1ccc(NC(=O)C(C)OC(=O)CCc2nc3ccccc3s2)cc1 (configuration not stated)	11	-4	0	-21	/
O=C(On1c(-c2ccccc2)nc2ccccc2c1=O)c1ccco1	104*	/	0	-11	116*
O=C1c2[nH]nc(-c3ccccc3O)c2C(c2cccc(Cl)c2)N1Cc1ccco1 (configuration not stated)	113*	16	0	-33	113*
CCCCNc1ccc(C(CC(N)=O)NC(=O)Cc2cccc3ccccc23)cc1[N+](=O)[O-] (configuration not stated)	104*	/	/	-13	26
CCOC(=O)C1CCN(c2nc(N)c3c(N)nc(SCC(=O)O)cc3c2C#N)CC1	7	-12	/	-2	/
O=C(NNC(=O)C1[C@H]2CCCC[C@@H]12)NC1CCCCC1 (some centres not stated)	23	7	0	/	/
Cc1ccc(NC(=O)c2c(C(=O)Nc3ccccc3)sc3nc(C)cc(=O)n23)cc1	39	-12	0	0	/
Cc1sc(NC(=O)c2ccco2)c(CN2CCN(c3ccc(F)cc3)CC2)c1C	21	/	0	-13	/
COc1ccc(-c2cn(-c3ccc(C)cc3)c(=O)n2CC(=O)Nc2ccc(OC)cc2OC)cc1	-6	/	0	8	/
Cc1ccc2nc(SCC(=O)Nc3cc(C(F)(F)F)ccc3N3CCOCC3)[nH]c2c1	/	/	0	-12	10
CCN1CCN(c2ccc(NC(=O)c3ccc([N+](=O)[O-])o3)cc2Cl)CC1	-83	0	0	-15	/
SMILES	CHOP inh	S1P3 antag	Hsp70 activator	Mdm2 ligase inh	CHOP inh conf
CC(/C=C1\SC(=S)N(CCCC(=O)Nc2ccc(C(=O)O)cc2)C1=O)=C\c1ccccc1	38	1	0	-6	/
C/C(=N\N=C(/N)SC1CC(=O)N(c2ccccc2)C1=O)c1cccs1 (configuration not stated)	45	/	0	6	/
CCSCCc1nnc(NC(=O)Nc2cccc(C(F)(F)F)c2)s1	96*	6	0	-12	99*
CN(C)c1ccc(/C=C2\C(=N)N3C(=NC2=O)Sc2cc(S(C)(=O)=O)ccc23)cc1	104*	0	/	3	-9
COc1ccc(-c2c3c(nc4sc5c(=O)[nH]c(C)nc5c24)CCC3)cc1	113*	/	0	-9	24
COc1cc(CC(=O)OCC(=O)Nc2ccc3c(c2)OCO3)cc(OC)c1OC	6	10	0	6	/
CCOc1ccc(C2=C/C(=C/c3cccnc3)C(=O)O2)cc1	103*	/	0	-15	91*
O=C(COC(=O)/C=C/c1ccc(OC(F)F)cc1)NCc1cccs1	-7	-3	0	-4	/
O=C(/C=C/Sc1ccc(C(F)(F)F)cn1)c1ccccc1	104*	3	/	18	-31
CCOc1cc(NC(=O)CCl)c(OCC)cc1NC(=O)CCl	98*	0	/	/	79*
CCCCn1c(O)c(/C=C/C=C/C=Nc2ccccc2)sc1=S	-3	-21	0	-14	/
Cc1ccc(-n2[nH]c(C)c(CCC#N)c2=O)cc1	-10	12	0	-8	/
COC(=O)c1ccc(/C=N/Nc2nc(C)c(C)s2)cc1	-41	-11	/	-25	/
CCOc1ccc(/C=N/OC(C)C(=O)NCc2ccc3c(c2)OCO3)cc1 (configuration not stated)	1	-1	1	-7	/
O=C(NCC1CCCO1)c1ccc2c(=O)n(Cc3ccc(Cl)cc3)c(=S)[nH]c2c1 (configuration not stated)	103*	-8	0	-3	0
COc1ccccc1NCC(O)COc1ccc(C(C)(C)C)cc1 (configuration not stated)	105*	-6	0	1	120*
O=C(Nc1ccccc1)Nc1cccc(C(F)(F)F)c1	32	8	0	-6	/
Cc1ccccc1-c1noc(-c2ccc(O)cc2)n1	105*	5	0	-18	23
CCc1ccc(-c2nc(CN3CCC(C(=O)NCCN(CC)c4ccccc4)CC3)c(C)o2)cc1	98*	7	-1	-30	105*
CC(C)Oc1ccc(CNC(=S)N/N=C/c2ccc([N+](=O)[O-])cc2)cc1	98*	/	0	-12	102*
Cc1ccc(NN2C(=O)C=C(c3ccccc3)C2=O)cc1	107*	15	0	-2	-139
Cc1cc(C)n(-c2nc(Nc3ccccc3C(F)(F)F)nc(-n3nc(C)cc3C)n2)n1	105*	/	0	-4	122*
Cc1ccc2nc(/C(C#N)=C\c3ccc(Oc4ccc([N+](=O)[O-])cn4)cc3)[nH]c2c1	97*	-4	0	-5	37
Cc1cc(S(=O)(=O)Nc2ccc3ccccc3c2)c(C)s1	111*	/	0	16	52
Cc1ccccc1N=C(NOCc1ccccc1)c1nonc1N	100*	/	1	5	32
O=c1[nH]c(NNC(=S)NC2CCCCC2)nc2c1C1(CCCC1)Cc1ccccc1-2	103*	11	/	/	110*
COc1ccc(CCNc2ccc(C(=O)O)cc2[N+](=O)[O-])cc1OC	7	4	0	-3	/
CN1C(=O)N(C)C2(c3ccccc3)N(C(C)(C)C)C(=O)NC12c1ccccc1 (configuration not stated)	0	-9	-1	9	/
